Data reported in ChEMBL document CHEMBL4808167, “Design, Synthesis, and Evaluation of Small Molecule Gαq/11 Protein Inhibitors for the Treatment of Uveal Melanoma” (J Med Chem, 2021).
Active and inactive are the calls of the source. The rule behind the calls is not given here.

Assays:
[1] = Toxicity in nude BALB/c mouse xenografted with human MP41 cells assessed as morphological changes in heart tissue at 10 to 30 mg/kg, ip administered once daily for 21 days and measured every 3 days by HE staining based assay; type: organism-based; conditions: in vivo, 504 h, dose 10-30 mg/kg, time 21 day
Summary of the method: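 Nude BALB/c mice bearing serially passaged MP41 tumour slices (tertiary recipients, n = 8/group, randomized) dosed ip daily for 21 days at 10 or 30 mg/kg/d or vehicle. Body weight monitored every 3 days. Tissues collected at sacrifice, fixed in 4% paraformaldehyde 24 h, paraffin-embedded, H&E stained, viewed at ×100.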

[2] = Tmax in ICR mouse at 30 mg/kg, po measured upto 24 hrs by LC-MS/MS analysis; type: ADME, organism-based; conditions: in vivo
Summary of the method: (§1)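 Single-dose PK in male ICR mice (n = 6): 10 mg/kg iv or 30 mg/kg po, vehicle 5% DMSO/95% saline. Blood (30 μL) by catheter at 0, 5, 15, 30 min and 1, 2, 4, 6, 8, 24 h; plasma by centrifugation, stored −80 °C, measured by LC–MS/MS. Parameters from noncompartmental analysis, mean SD.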

921 = assay: (§2) Antiproliferative activity against human 92.1 cells assessed as inhibition of cell growth after 72 hrs by CCK8 assay; type: functional, cell-based
Summary of the method: (§3)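 92.1 or MP41 cells in RPMI-1640 with 10% FBS were seeded at 3 × 10³ cells/well. Exposed to serial concentrations for 72 h at 37 °C, 5% CO₂. CCK-8 added for 1−4 h, absorbance read at 450 nm. IC₅₀ from concentration−response curve fit, mean ± SD.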

[3] = as §2; type: functional, cell-based; conditions: Homo sapiens, 921, 72 h; summary of the method: as §3
[4] = Induction of apoptosis in human MP41 cells assessed as necrotic cells at 15 uM after 48 hrs by Annexin-V-FITC/propidium iodide staining based flow cytometry (reference value: 0.11%); type: functional
[5] = Tmax in ICR mouse at 10 mg/kg, iv measured upto 24 hrs by LC-MS/MS analysis; type: ADME, organism-based; conditions: in vivo; summary of the method: as §1
[6] = Induction of apoptosis in human 921 cells assessed as viable cells at 5 uM after 48 hrs by Annexin-V-FITC/propidium iodide staining based flow cytometry (reference value: 93.8%); type: functional; conditions: read-out: Activity
[7] = MRT(0 to t) in ICR mouse at 30 mg/kg, po measured upto 24 hrs by LC-MS/MS analysis; type: ADME, organism-based; conditions: in vivo; summary of the method: as §1
[8] = target: T1, GNAQ/GNA11 (Homo sapiens) (UniProt P50148+P29992); assay: Inhibition of Galphaq/11 in human MP41 cells assessed as induction of YAP phosphorylation at 5 to 15 uM after 48 hrs by Western blot analysis; type: cell-based; conditions: dose 5-15 µM
Summary of the method: (§4)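 92.1 and MP41 cells plated overnight, then exposed to compound 48 h. Lysed in ice-cold buffer and protein quantified by BCA. Resolved on 8−12% SDS−PAGE and transferred to PVDF. Probed for p-YAP Ser127, total YAP, p-ERK1/2 Thr202/Tyr204 and total ERK1/2, with GAPDH as loading control. ECL detection, triplicate.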

[9] = Induction of apoptosis in human 921 cells assessed as late apoptotic cells at 15 uM after 48 hrs by Annexin-V-FITC/propidium iodide staining based flow cytometry (reference value: 2.52%); type: functional
[10] = Half life in ICR mouse at 10 mg/kg, iv measured upto 24 hrs by LC-MS/MS analysis; type: ADME, organism-based; conditions: in vivo
Summary of the method: (§5)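 Single dose in male ICR mice, 10 mg/kg iv or 30 mg/kg po, dissolved in 5% DMSO/95% saline. Blood drawn by catheter at 0, 5, 15, 30 min and 1, 2, 4, 6, 8, 24 h. Plasma spun 6800g 6 min at 2−8 °C, stored −80 °C, quantified by LC−MS/MS. Noncompartmental parameters, mean ± SD, n = 6.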

MP41 = assay: Antiproliferative activity against human MP41 cells assessed as inhibition of cell growth at 15 to 30 uM by CCK8 assay; type: functional, cell-based; conditions: dose 15-30 µM, time 24-96 hrs, TDE = time-dependent effect
[11] = Induction of apoptosis in human 921 cells assessed as early apoptotic cells at 15 uM after 48 hrs by Annexin-V-FITC/propidium iodide staining based flow cytometry (reference value: 3.39%); type: functional
[12] = Induction of apoptosis in human MP41 cells assessed as late apoptotic cells at 15 uM after 48 hrs by Annexin-V-FITC/propidium iodide staining based flow cytometry (reference value: 3.28%); type: functional
[13] = Induction of apoptosis in human 921 cells assessed as necrotic cells at 5 uM after 48 hrs by Annexin-V-FITC/propidium iodide staining based flow cytometry (reference value: 0.26%); type: functional
[14] = Induction of apoptosis in human MP41 cells assessed as viable cells at 30 uM after 48 hrs by Annexin-V-FITC/propidium iodide staining based flow cytometry (reference value: 93.6%); type: functional; conditions: read-out: Activity
[15] = target: T1, GNAQ/GNA11 (Homo sapiens); assay: Inhibition of Galphaq/11 in human MP41 cells assessed as reduction in ERK phosphorylation at 15 to 30 uM after 48 hrs by Western blot analysis; type: cell-based; conditions: dose 15-30 µM; summary of the method: as §4
[16] = AUC(0 to t) in ICR mouse at 30 mg/kg, po measured upto 24 hrs by LC-MS/MS analysis; type: ADME, organism-based; design: route oral, dose 30 mg/kg, time <=24; conditions: in vivo; summary of the method: as §5
[17] = Induction of apoptosis in human 921 cells assessed as viable cells at 15 uM after 48 hrs by Annexin-V-FITC/propidium iodide staining based flow cytometry (reference value: 93.8%); type: functional; conditions: read-out: Activity
[18] = Induction of apoptosis in human 921 cells assessed as necrotic cells at 15 uM after 48 hrs by Annexin-V-FITC/propidium iodide staining based flow cytometry (reference value: 0.26%); type: functional

T1 sequence (P29992 whole entry, looked up): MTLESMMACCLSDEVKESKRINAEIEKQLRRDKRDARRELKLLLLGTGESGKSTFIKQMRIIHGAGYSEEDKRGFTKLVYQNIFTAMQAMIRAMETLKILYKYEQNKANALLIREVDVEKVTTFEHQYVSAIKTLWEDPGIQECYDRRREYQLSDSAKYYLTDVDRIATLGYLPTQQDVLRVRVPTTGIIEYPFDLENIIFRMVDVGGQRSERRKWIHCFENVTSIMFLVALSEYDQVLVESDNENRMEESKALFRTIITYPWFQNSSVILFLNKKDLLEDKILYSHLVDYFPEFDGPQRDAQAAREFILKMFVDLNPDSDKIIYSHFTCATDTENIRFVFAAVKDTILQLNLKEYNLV
T1 sequence (P50148 whole entry, looked up): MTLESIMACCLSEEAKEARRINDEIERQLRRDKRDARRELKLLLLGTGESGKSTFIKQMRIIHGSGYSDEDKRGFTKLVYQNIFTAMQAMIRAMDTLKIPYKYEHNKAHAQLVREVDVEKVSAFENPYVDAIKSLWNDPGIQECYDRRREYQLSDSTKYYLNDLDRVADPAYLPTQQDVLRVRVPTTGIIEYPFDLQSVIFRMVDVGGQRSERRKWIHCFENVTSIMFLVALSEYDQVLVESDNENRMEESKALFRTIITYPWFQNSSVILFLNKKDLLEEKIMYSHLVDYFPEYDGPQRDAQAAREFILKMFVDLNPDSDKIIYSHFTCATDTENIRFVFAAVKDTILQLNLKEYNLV

Tmax [2]: 25.2 min
Tmax [5]: 4.8 min
MRT last at 24 h [7]: 113 min
inhibition [8]: Active
half-life [10]: 70.2 min
inhibition [15]: Active
AUC(0-t) at 24 h [16]: 5940 ng·h/mL
Compound: CC[C@@H](C)[C@H](N)C(=O)N1CCn2cc(-c3ccccc3)nc2[C@@H]1CC1CCCCC1
Activity [1]: Non-Toxic
Activity 921: Dose-Dependent Effect
IC50 [3]: 10.1 µM
Activity [4]: 0.09%
viability at 5 µM [6]: 90.1%
Activity [9]: 6.99%
Activity (MP41): Tde
Activity [11]: 13.1%
Activity [12]: 4.42%
Activity [13]: 0.43%
viability at 30 µM [14]: 75.7%
viability at 15 µM [17]: 79.6%
Activity [18]: 0.36%
